Screening data (PubChem BioAssay)
A selection: hits, their analogues and other compounds. The true share with any hit is near 1.5%.
CCR6 antagonist – blocks CCL20-driven beta-arrestin recruitment at human CCR6; P51684; CHO-K1 CCR6 PathHunter beta-arrestin, luminescence, CCL20-stimulated; inhibition, % at 20 µM; hit rate 0.49% among 340,000;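 active means compounds whose inhibition of the agonist-driven luminescence signal at 20 µM reaches about 50%, limit read from the data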;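 further: cells stimulated with CCL20 at 14 nM final; plate controls were DMSO with CCL20 for no effect and DMSO without agonist for full effect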
CXCR6 inh – blocks human CXCR6 beta-arrestin recruitment; hit rate 0.36% among 360,000; inhibition, % at 20 µM; CHO-K1 PathHunter CXCR6 beta-arrestin, luminescence; O00574; in the data active means inhibition above about 34%, passing the limit was not always enough;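 further: antagonist mode with CXCL16 agonist at 10 nM final; 0% = 10 nM CXCL16 with DMSO and 100% = unstimulated wells without agonist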
Target sequence (O00574 whole entry, looked up): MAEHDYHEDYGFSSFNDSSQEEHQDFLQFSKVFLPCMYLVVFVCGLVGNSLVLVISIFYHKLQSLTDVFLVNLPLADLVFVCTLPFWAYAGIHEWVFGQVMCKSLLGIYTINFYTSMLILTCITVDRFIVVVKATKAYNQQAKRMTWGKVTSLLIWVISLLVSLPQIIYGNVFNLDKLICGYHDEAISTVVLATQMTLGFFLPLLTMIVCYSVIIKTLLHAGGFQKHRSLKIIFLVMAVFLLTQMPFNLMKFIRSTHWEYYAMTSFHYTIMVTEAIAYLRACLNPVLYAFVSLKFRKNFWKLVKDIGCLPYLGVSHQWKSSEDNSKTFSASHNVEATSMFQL
APJ antagonist – blocks the human apelin receptor APJ. AID 2521. inhibition, % at 20 µM. hit rate 0.32% among 330,000. CHO-K1 APJ beta-arrestin complementation, luminescence. P35414;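 active means inhibition above about 40% at 20 µM, limit read from the data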;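 further: cells challenged with 10 nM apelin-13 agonist together with compound; plate controls were apelin-13 plus DMSO wells for no effect and DMSO wells lacking apelin-13 for full effect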
HTR2A ag – agonists of mouse serotonin 5-HT2A receptor (HTR2A). AID 624169. hit rate 0.66% among 360,000. CHO-K1 mHTR2A beta-arrestin complementation, luminescence; percent of 30 µM serotonin response. activation, % at 7.6 µM;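 active means activation above a run cutoff, the mean activation of all tested compounds plus 3 SD, cut at about 14% in these data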;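 further: 0% = plate median of compound wells and 100% = 30 µM serotonin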
APJ agonist – activates the human apelin receptor APJ; P35414; CHO-K1 APJ PathHunter beta-arrestin, luminescence; 0% DMSO wells, 100% apelin; activation, % at 20 µM; hit rate 0.11% among 330,000;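 active means activation more than six SD over the plate average, tested at 20 µM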;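 further: 0% = DMSO alone and 100% = apelin-13 at 10 nM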
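Test system: CHO-K1 APJ beta-arrestin complementation cell line. Amount: cell density 1000 per well. Controls: DMSO negative, 10 nM Apelin-13 positive. Signal: luminescent beta-gal fragment complementation, chemiluminescent substrate. Read-out basis: agonist-driven arrestin binding to APJ. Timing: compound stimulation 90 min at 25 °C, detection 60 min.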
NTR1 agonist – agonists of human neurotensin receptor NTR1 | P30989 | NTR1-U2OS beta-arrestin-GFP spot imaging, agonist mode | activation, % at 20 µM | hit rate 0.17% among 330,000 | AID 493036;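 active means activation at or above 40% of the spot to cytoplasm intensity ratio, with at least 20 cells analyzed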;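 further: 0% = DMSO without peptide and 100% = 100 nM NTR1 peptide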
MOR ag counter – activates human mu opioid receptor in HTR2A counterscreen; activation, % at 9.3 µM; hit rate 5.3% among 2,300; U2OS OPRM1 beta-arrestin PathHunter, luminescence; DMSO 0%, DAMGO 9.3 µM 100%; shares compounds with HTR2A ag; AID 624380;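 active means mean activation above the mean of DMSO-only wells plus 3 SD, cut at about 0.5% in these data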
m5-HT2A ag conf – confirmation of mouse HTR2A serotonin receptor agonists; CHO-K1 PathHunter beta-arrestin recruitment, luminescence; DMSO 0%, 30 µM serotonin 100%; activation, % at 7.6 µM; hit rate 19% among 2,300; shares compounds with HTR2A ag;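 active means mean activation across triplicates above the hit threshold derived in the original primary screen, cut at about 15% in these data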
Active calls of the source: *; nt = no result given.

SMILES	CCR6 antagonist	CXCR6 inh	APJ antagonist	HTR2A ag	APJ agonist	NTR1 agonist	MOR ag counter	m5-HT2A ag conf
CCC1CCCCN1C(=O)c1cc(COc2ccc3ncccc3c2)on1 (centres undefined)	-4	0	4	6	0	0	nt	nt
O=C(N/N=C/c1cn(-c2ccccc2)nc1-c1cc2ccccc2o1)c1ccncc1	0	-6	-10	-1	4	9	nt	nt
COc1ccccc1-c1ccc2c(c1)C(C)(Cc1ccc(Cl)c(Cl)c1)C(=O)N2 (centres undefined)	nt	2	nt	23*	nt	nt	-1	-4
CC(C)(C)OC(=O)C[C@H]1C/C=C\C[C@@H](CC(=O)N(CCO)Cc2ccccc2)C(=O)N[C@H](Cc2ccccc2)COC1=O	21	28	12	-5	-6	0	nt	nt
O=C(Cc1cccc(C(F)(F)F)c1)NCc1cccc(Cl)c1	4	-1	5	25*	-2	3	0	-6
COc1ccc(C(=O)Nc2ccc(OC)c([N+](=O)[O-])c2)cc1Br	9	8	10	24*	-2	4	-1	14
CCCc1cc(NCCCN2CCOCC2)n2c(nc3ccccc32)c1C#N	-4	12	-5	32*	-1	2	0	0
Cc1cccc(CN2CCN(C3CN(Cc4cn(Cc5ccc(F)cc5)nn4)S(=O)(=O)C3)CC2)c1 (centres undefined)	nt	7	nt	-1	nt	nt	nt	nt
CCOCCCNC(=O)C1(O)c2cc(Br)ccc2NC(=O)N1c1ccc(CC)cc1 (centres undefined)	-7	-2	-8	18*	-4	0	0	-1
ClCCn1c(CCl)nc2ccc(Cl)cc21	nt	-1	nt	6	nt	nt	nt	nt
COC(=O)c1ccc(CSc2nc3ccccc3[nH]2)o1	-8	3	18	-1	1	-1	nt	nt
CC(=O)c1c(O)cc2c3c1OC(C)(C)C1CCC(C)(CC31)O2 (centres undefined)	nt	-14	nt	7	nt	nt	nt	nt
O=C1C[C@H]2CCCCC(=O)N3CC[C@@H](C1)[C@@H]23	5	-2	nt	0	nt	3	nt	nt
C=C1C(=O)OC2C1C(OC(=O)C(C)=CC)CC(=C)C1C(O)C3OC3(C)C21O (centres undefined)	-6	5	nt	16*	nt	nt	0	10
Nc1cc(Cl)nnc1Cl	9	-5	5	19*	-2	-1	-1	-2
CC(Sc1nnc(-c2ccco2)n1C)C(=O)Nc1nccs1 (centres undefined)	-12	-7	6	-3	10	0	nt	nt
CCc1cccc(C)c1NC(=O)CC(C)(C)CC(=O)O	9	-12	-1	18*	-3	0	0	-3
CCc1cc(C(=O)N2CCCC(C(=O)c3ccc(C(F)(F)F)cc3)C2)n(C)n1 (centres undefined)	3	5	3	1	-3	0	nt	nt
CSc1ccccc1OCc1cc(C(=O)N2CCC[C@H]2C(N)=O)no1	5	2	-2	15*	-4	1	0	3
CCOC(=O)c1ccc(NC(=O)c2sc3nc(N4CCOCC4)c4c(c3c2N)CCCC4)cc1	3	-1	2	18*	-2	0	0	-3
COc1ccc(NC(=O)NN2CCN(C)CC2)cc1	2	3	-2	4	-1	0	nt	nt
CCCCn1nnnc1C(c1cc2ccccc2o1)N1CCCN(C(=O)OC(C)(C)C)CC1 (centres undefined)	nt	4	nt	-7	nt	nt	nt	nt
CCOC(=O)c1c(C)[nH]c(C(=O)OCC(=O)N(CC(C)C)c2c(N)n(Cc3ccccc3)c(=O)[nH]c2=O)c1C	-2	4	-66	-8	2	2	nt	nt
CCCCN(C(=O)CCC(=O)Nc1cc(C)on1)C(C(=O)NC1CCCC1)c1cccc(OC)c1 (centres undefined)	19	0	-12	14*	-2	3	-1	-5
CC(C)NCC(O)c1ccc(O)c(O)c1 (centres undefined)	8	-7	-1	1	-1	4	nt	nt
SMILES	CCR6 antagonist	CXCR6 inh	APJ antagonist	HTR2A ag	APJ agonist	NTR1 agonist	MOR ag counter	m5-HT2A ag conf
CN(c1ccc(C(=O)N2CCN(Cc3ccccc3)CC2)cc1)S(=O)(=O)c1ccc(Cl)cc1	18	-2	-5	15*	0	0	0	64*
O=C(/C=C/c1ccccc1Cl)c1ccc(O)cc1	16	11	12	1	-5	2	nt	nt
COc1ccc(-c2cc(C#N)nc(NN)n2)cc1	24	27	4	9	-4	1	nt	nt
CCOC(=O)c1[nH]c(C)c(C(=O)OCC(=O)N(Cc2ccccc2)C(C)C)c1C	15	-9	4	20*	-3	6	-1	-1
COc1cc(OC)c2c(C)cc(=O)oc2c1C(CCN1CCN(c2ccccc2)CC1)c1ccc2c(c1)OCO2 (centres undefined)	21	16	21	21*	-4	-7	-1	72*
CCCCNC(=O)c1nc(-c2cc3ccccc3[nH]2)oc1-c1cccc(C(F)(F)F)c1	nt	nt	nt	16*	nt	nt	0.7*	12
CCCCN(C(=O)c1ccc(Cl)c(S(=O)(=O)N2CCOCC2)c1)c1c(N)n(CCC)c(=O)[nH]c1=O	7	-15	10	5	-2	-2	nt	nt
COC(=O)/C=C/c1c(C)nc(NCc2ccccc2)nc1Cl	9	-11	3	-1	1	-2	nt	nt
Cc1cccc(C)c1NC(=O)NN=C1CCCCC1	9	-9	21	16*	-3	0	-1	-3
O=C(Nc1nnc(C2CC2)s1)c1cccc(S(=O)(=O)N2CC(c3ccccc3)CC2=O)c1 (centres undefined)	8	5	11	17*	-3	2	-1	-6
C[N+](C)(C)CCCC(=O)c1ccc2c(c1)OCO2	-6	-8	-2	-3	3	-1	nt	nt
CCOc1ccc(S(=O)(=O)N(CC)CC(=O)NCc2cccnc2)cc1	11	5	2	10	1	0	nt	nt
COc1ccc(NC(=O)CSc2nc3ccccc3nc2N2CCOCC2)c(OC)c1	21	8	9	16*	-3	8	-1	-5
O=C(COc1cc(Cl)c(Cl)cc1Cl)Nc1ccncc1	7	-7	-30	7	10	3	nt	nt
COC(=O)[C@H]1C[C@H](C(=O)O)[C@@H](C)C1(C)C	0	2	-2	7	-4	5	nt	nt
Cc1cc2c(=O)[nH]c(N)nc2[nH]1	nt	-5	nt	16*	nt	nt	0	1
